Laboratory results taken from ChEMBL document CHEMBL4765302, “Design, synthesis and biological evaluation of novel histone deacetylase1/2 (HDAC1/2) and cyclin-dependent Kinase2 (CDK2) dual inhibitors against malignant cancer” (Eur J Med Chem, 2020).
Calls of active or inactive are those of the source. The rule behind the calls is not given here.

What was measured:
[1] = test system: A-375; test: Induction of apoptosis in human A-375 cells assessed as late apoptotic cells at 0.5 uM incubated for 48 hrs by annexin V-FITC and PI staining based flow cytometry (reference value: 2.24 %); type: functional
[2] = AUC (0 to t) in ICR mouse at 4 mg/kg, iv measured upto 24 hrs by LC-MS/MS analysis; type: ADME, organism-based; design: route intravenous, dose 4 mg/kg, time <=24; conditions: in vivo
In short: (§1)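 Male ICR mice (N=9). Single dose, either 4 mg/kg intravenous or 20 mg/kg intraperitoneal. Parameters derived: T1/2, Tmax, Cmax, AUC0-t, MRT0-t and CL, with F for the intraperitoneal arm.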

[3] = Toxicity in Balb/c mouse xenografted with human HCT-116 cells assessed as reduction in body weight at 25 to 100 mg/kg, ip administered for 21 days and measured on day 21; type: organism-based; conditions: in vivo, 504 h, dose 25-100 mg/kg, time 21 day
In short: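 BALB/c nude mice bearing HCT116 xenografts were dosed once daily by intraperitoneal injection at 25, 50 or 100 mg/kg for 21 days, starting when tumours reached 100-300 mm³. Body weight was tracked over the dosing period and compared with the blank group.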

[4] = test system: HCT-116; test: Antiproliferative activity against human HCT-116 cells assessed as reduction in cell growth at 8 uM incubated for 72 hrs by CCK-8 assay relative to control; type: functional
[5] = test system: A-375; test: Induction of apoptosis in human A375 cells assessed as apoptosis rate at 2 uM incubated for 48 hrs by annexin V-FITC and PI staining based flow cytometry relative to control; type: functional
[6] = test system: A-375; test: Induction of cell cycle arrest in human A-375 cells assessed as reduction in G0/G1 phase at 0.5 to 2 uM incubated for 24 hrs by PI staining based flow cytometry; type: functional; conditions: dose 0.5-2 µM
In short: (§2)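 Treatment at 2, 1 and 0.5 μM for 24 h, alongside CS055 and roscovitine, against a DMSO (0.1 %) blank. Cells then stained with propidium iodide and analyzed by flow cytometry.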

[7] = test system: A-375; test: Antiproliferative activity against human A-375 cells assessed as reduction in cell growth incubated for 72 hrs by CCK-8 assay; type: functional, cell-based; conditions: A-375, 72 h
In short: (§3)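 IC50 by CCK-8 assay across five solid-tumour lines (HCT116, HepG2, H460, HeLa, A375). Run only for compounds chosen after the single-concentration screen, with CS055 and roscovitine as references.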

[8] = test system: HeLa; test: Induction of apoptosis in human HeLa cells assessed as necrotic cells at 1 uM incubated for 48 hrs by annexin V-FITC and PI staining based flow cytometry (reference value: 0.124 %); type: functional
[9] = test system: NCI-H460; test: Induction of apoptosis in human NCI-H460 cells assessed as early apoptotic cells at 1 uM incubated for 48 hrs by annexin V-FITC and PI staining based flow cytometry (reference value: 2.88 %); type: functional
[10] = test system: HeLa; test: Induction of cell cycle arrest in human HeLa cells assessed as G2/M phase at 0.5 uM incubated for 24 hrs by PI staining based flow cytometry (reference value: 7.89 %); type: functional; in short: as §2
[11] = test system: NCI-H460; test: Induction of apoptosis in human NCI-H460 cells assessed as early apoptotic cells at 2 uM incubated for 48 hrs by annexin V-FITC and PI staining based flow cytometry (reference value: 2.88 %); type: functional
[12] = test system: HCT-116; test: Induction of apoptosis in human HCT-116 cells assessed as viable cells at 1 uM incubated for 48 hrs by annexin V-FITC and PI staining based flow cytometry (reference value: 93.9 %); type: functional; conditions: read-out: Activity
[13] = test system: A-375; test: Induction of apoptosis in human A-375 cells assessed as necrotic cells at 2 uM incubated for 48 hrs by annexin V-FITC and PI staining based flow cytometry (reference value: 0.139 %); type: functional
[14] = test system: A-375; test: Induction of apoptosis in human A-375 cells assessed as late apoptotic cells at 2 uM incubated for 48 hrs by annexin V-FITC and PI staining based flow cytometry (reference value: 2.24 %); type: functional
[15] = test system: HCT-116; test: Cytotoxicity against human HCT-116 cells assessed as effect on cell morphology at 0.5 to 8 micromol incubated for 48 hrs by microscopic analysis; type: functional, cell-based; conditions: dose 0.5-8 µmol
In short: (§4)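 Five cancer cell lines treated with compound or DMSO (0.1 %) for 48 h. Morphology inspected by light microscopy at 10× objective.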

[16] = target: Histone deacetylase 1 (Homo sapiens, UniProt Q13547); test: Inhibition of recombinant human HDAC1 at 10 uM using SIRT1 as substrate incubated for 10 mins followed by substrate addition and measured after 30 mins by fluorescence based assay relative to control; conditions: time 40.0 min
In short: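 Enzyme inhibition of HDAC1 measured at a single concentration of 10 µM, tested alongside the cell-growth screen.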

[17] = target: Histone deacetylase 2 (Homo sapiens, UniProt Q92769); test: Inhibition of recombinant human HDAC2 using FLUOR-DE-LYS-Green as substrate incubated for 10 mins followed by substrate addition and measured after 30 mins by fluorescence based assay
In short: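 IC50 values reported as means of at least two separate determinations, expressed as mean ±SD.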

[18] = test system: A-375; test: Antimigratory activity against human A-375 cells assessed as inhibition of migration at 0.5 uM incubated for 48 hrs by microscopic based wound healing test; type: functional, cell-based
In short: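 Scratch (wound-healing) migration assay in A375 and H460 cells seeded in 12-well plates. Cells exposed to compound, CS055, roscovitine or DMSO blank for 48 h. At least two independent experiments.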

[19] = test system: NCI-H460; test: Induction of apoptosis in human NCI-H460 cells assessed as viable cells at 0.5 uM incubated for 48 hrs by annexin V-FITC and PI staining based flow cytometry (reference value: 90.4 %); type: functional; conditions: read-out: Activity
[20] = test system: A-375; test: Induction of apoptosis in human A-375 cells assessed as late apoptotic cells at 1 uM incubated for 48 hrs by annexin V-FITC and PI staining based flow cytometry (reference value: 2.24 %); type: functional
[21] = MRT (0 to t) in ICR mouse at 20 mg/kg, ip measured upto 24 hrs by LC-MS/MS analysis; conditions: in vivo
[22] = test system: NCI-H460; test: Induction of apoptosis in human NCI-H460 cells assessed as necrotic cells at 1 uM incubated for 48 hrs by annexin V-FITC and PI staining based flow cytometry (reference value: 0.632 %); type: functional
[23] = Tmax in ICR mouse at 20 mg/kg, ip measured upto 24 hrs by LC-MS/MS analysis; conditions: in vivo
[24] = test system: HeLa; test: Induction of apoptosis in human HeLa cells assessed as viable cells at 1 uM incubated for 48 hrs by annexin V-FITC and PI staining based flow cytometry (reference value: 98.5 %); type: functional; conditions: read-out: Activity
[25] = test system: HeLa; test: Induction of apoptosis in human HeLa cells assessed as necrotic cells at 0.5 uM incubated for 48 hrs by annexin V-FITC and PI staining based flow cytometry (reference value: 0.124 %); type: functional
[26] = test system: HeLa; test: Antiproliferative activity against human HeLa cells assessed as reduction in cell growth incubated for 72 hrs by CCK-8 assay; type: functional, cell-based; in short: as §3
[27] = Clearance in ICR mouse at 4 mg/kg, iv measured upto 24 hrs by LC-MS/MS analysis; type: ADME, organism-based; conditions: in vivo; in short: as §1
[28] = test system: A-375; test: Cytotoxicity against human A-375 cells assessed as effect on cell morphology at 0.5 to 8 micromol incubated for 48 hrs by microscopic analysis; type: functional, cell-based; conditions: dose 0.5-8 µmol; in short: as §4

Chain of Histone deacetylase 1 (Q13547 whole entry): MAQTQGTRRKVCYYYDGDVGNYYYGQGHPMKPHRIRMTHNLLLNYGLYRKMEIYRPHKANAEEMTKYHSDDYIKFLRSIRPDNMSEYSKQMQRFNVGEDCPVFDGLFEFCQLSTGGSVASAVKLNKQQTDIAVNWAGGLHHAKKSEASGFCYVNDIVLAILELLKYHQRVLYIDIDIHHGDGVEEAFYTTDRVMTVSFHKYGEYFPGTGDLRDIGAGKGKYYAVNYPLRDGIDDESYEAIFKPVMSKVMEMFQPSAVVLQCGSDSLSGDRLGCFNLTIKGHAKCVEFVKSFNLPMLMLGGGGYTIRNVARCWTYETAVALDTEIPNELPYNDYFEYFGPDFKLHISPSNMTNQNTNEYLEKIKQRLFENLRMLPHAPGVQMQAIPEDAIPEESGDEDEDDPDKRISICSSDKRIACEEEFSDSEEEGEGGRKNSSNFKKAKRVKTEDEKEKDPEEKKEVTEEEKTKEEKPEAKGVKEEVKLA
Chain of Histone deacetylase 2 (Q92769 whole entry): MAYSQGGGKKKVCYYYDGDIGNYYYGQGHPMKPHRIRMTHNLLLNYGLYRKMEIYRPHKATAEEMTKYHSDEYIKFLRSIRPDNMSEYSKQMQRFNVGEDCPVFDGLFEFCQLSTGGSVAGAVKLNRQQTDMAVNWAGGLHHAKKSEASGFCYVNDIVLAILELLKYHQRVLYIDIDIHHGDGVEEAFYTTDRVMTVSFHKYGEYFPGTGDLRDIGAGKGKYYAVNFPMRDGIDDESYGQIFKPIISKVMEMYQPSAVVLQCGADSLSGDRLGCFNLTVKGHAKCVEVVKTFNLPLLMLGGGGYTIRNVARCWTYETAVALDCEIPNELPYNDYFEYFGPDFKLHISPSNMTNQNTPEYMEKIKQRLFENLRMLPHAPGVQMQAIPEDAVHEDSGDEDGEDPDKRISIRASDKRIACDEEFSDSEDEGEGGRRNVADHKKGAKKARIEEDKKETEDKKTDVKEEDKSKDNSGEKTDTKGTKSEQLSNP

Cc1ccc(Nc2nc(Cl)nc3c2ncn3Cc2ccc(C(=O)Nc3ccccc3N)cc2)cc1
Activity [1]: 72.2% | AUC(0-t) at 24 h [2]: 2850 ng·h/mL | Activity [3]: Non-Toxic | inhibition at 8 µM [4]: 81.5% | Activity [5]: 91.99% | Activity [6]: Active | IC50 [7]: 470 nM | Activity [8]: 0.363% | Activity [9]: 18.6% | Activity [10]: 51.85% | Activity [11]: 12% | viability at 1 µM [12]: 13.3% | Activity [13]: 0.453% | Activity [14]: 84.8% | Activity [15]: Active | inhibition [16]: 88.7% | IC50 [17]: 23.1 nM | inhibition [18]: Active | viability at 0.5 µM [19]: 88.7% | Activity [20]: 83.4% | MRT last at 24 h [21]: 4.54 h | Activity [22]: 0.871% | Tmax [23]: 2 h | viability at 1 µM [24]: 85.2% | Activity [25]: 0.31% | IC50 [26]: 1050 nM | clearance [27]: 23.3 mL/min/kg | Activity [28]: Active
